Data reported in PMC9071802 (RSC Advances, 2019).

Test system: P. aeruginosa MH602 lasB reporter strain (PlasB: gfp(ASV))
Assay: Quorum sensing inhibition assay, GFP fluorescence of lasB reporter strain
Assay type: cell-based, Pseudomonas aeruginosa
Details: for inhibition at 62.5 µM / inhibition at 125 µM / inhibition at 250 µM: Pseudomonas aeruginosa; for inhibition at 62.5 µM: read-out: Percentage inhibition of GFP fluorescence, 62.5 μM; for inhibition at 62.5 µM / inhibition at 125 µM / inhibition at 250 µM / Percentage inhibition of GFP fluorescence: ± standard deviation, NA: no activity; for inhibition at 125 µM: read-out: Percentage inhibition of GFP fluorescence, 125 μM; for inhibition at 250 µM: read-out: Percentage inhibition of GFP fluorescence, 250 μM; for Percentage inhibition of GFP fluorescence: 250 μM, 250 µM
In short: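 The reporter is a chromosomal lasB promoter–gfp(ASV) fusion responsive to 3-oxododecanoyl-HSL. Cultures were grown overnight in LB10, then diluted 1:100 in ABT with 0.25% tryptone and 0.13% yeast extract plus ampicillin 100 µg mL⁻¹ and gentamicin 20 µg mL⁻¹. Test compound in DMSO was tested at 62.5, 125 or 250 µM, with 1% DMSO controls. Cultures were incubated at 37 °C and shaken briefly before each read. Fluorescence (ex 485/em 535 nm) and OD600 were read every 30 min for 20 h, in triplicate per experiment.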

Compound | inhibition at 62.5 µM | inhibition at 125 µM | inhibition at 250 µM | Percentage inhibition of GFP fluorescence | QSI activity (at 62.5–250 μM)
CCCc1cn(CC(=O)Nc2nc3ccccc3[nH]2)nn1 [6a, N-(1H-Benzo[d]imidazol-2-yl)-2-(4-propyl-1H-1,2,3-triazol-1-yl)acetamide] | 25.1 ± 0.37% | 35.3 ± 20.4% | 50.5 ± 11.8% |  | 
CCCCCc1cn(CC(=O)Nc2nc3ccccc3[nH]2)nn1 [6b, N-(1H-Benzo[d]imidazol-2-yl)-2-(4-pentyl-1H-1,2,3-triazol-1-yl)acetamide] | 27.4 ± 2.36% | 38.8 ± 11.5% | 43.5 ± 6.23% |  | 
CCCCCCCc1cn(CC(=O)Nc2nc3ccccc3[nH]2)nn1 [6c, N-(1H-Benzo[d]imidazol-2-yl)-2-(4-heptyl-1H-1,2,3-triazol-1-yl)acetamide] | 25.7 ± 7.62% | 34.7 ± 11.6% | 42.8 ± 14.6% |  | 
CCCCCCCCCc1cn(CC(=O)Nc2nc3ccccc3[nH]2)nn1 [6d, N-(1H-Benzo[d]imidazol-2-yl)-2-(4-nonyl-1H-1,2,3-triazol-1-yl)acetamide] | 30.6 ± 7.62% | 41.9 ± 4.5% | 48.5 ± 12.7% |  | 
O=C(Cn1cc(Cn2cc(Cl)ccc2=O)nn1)Nc1nc2ccccc2[nH]1 [6f, N-(1H-Benzo[d]imidazol-2-yl)-2-(4-((5-chloro-2-oxopyridin-1(2H)-yl)methyl)-1H-1,2,3-triazol-1-yl)acetamide] | 36.1 ± 10.7% | 52.7 ± 11.9% | 58.8 ± 5.09% |  | 
O=C(Cn1cc(-c2ccccc2)nn1)Nc1nc2ccccc2[nH]1 [6g, N-(1H-Benzo[d]imidazol-2-yl)-2-(4-phenyl-1H-1,2,3-triazol-1-yl)acetamide] | 15.1 ± 5.83% | 17.4 ± 22% | 46 ± 10.2% |  | 
O=C(Cn1cc(-c2ccc(F)cc2)nn1)Nc1nc2ccccc2[nH]1 [6h, N-(1H-Benzo[d]imidazol-2-yl)-2-(4-(4-fluorophenyl)-1H-1,2,3-triazol-1-yl)acetamide] | 49 ± 12.3% | 54.9 ± 2.42% | 56.1 ± 1.77% |  | 
O=C(Cn1cc(-c2ccc(Cl)cc2)nn1)Nc1nc2ccccc2[nH]1 [6i, N-(1H-Benzo[d]imidazol-2-yl)-2-(4-(4-chlorophenyl)-1H-1,2,3-triazol-1-yl)acetamide] | 52.9 ± 8.86% | 60.5 ± 6.16% | 65 ± 8.25% |  | 
O=C(Cn1cc(-c2ccc(Br)cc2)nn1)Nc1nc2ccccc2[nH]1 [6j, N-(1H-Benzo[d]imidazol-2-yl)-2-(4-(4-bromophenyl)-1H-1,2,3-triazol-1-yl)acetamide] | 45.7 ± 5.44% | 46.2 ± 8.52% | 50.7 ± 10.9% |  | 
Cc1ccc(-c2cn(CC(=O)Nc3nc4ccccc4[nH]3)nn2)cc1 [6k, N-(1H-Benzo[d]imidazol-2-yl)-2-(4-(p-tolyl)-1H-1,2,3-triazol-1-yl)acetamide] | 36.8 ± 6.63% | 32.3 ± 22.2% | 35.9 ± 13.8% |  | 
CC(C)(C)c1ccc(-c2cn(CC(=O)Nc3nc4ccccc4[nH]3)nn2)cc1 [6l, N-(1H-Benzo[d]imidazol-2-yl)-2-(4-(4-(tert-butyl)phenyl)-1H-1,2,3-triazol-1-yl)acetamide] |  |  | 35.2 ± 8.78% |  | 
O=C(Cn1cc(-c2ccc(O)cc2)nn1)Nc1nc2ccccc2[nH]1 [6m, N-(1H-Benzo[d]imidazol-2-yl)-2-(4-(4-hydroxyphenyl)-1H-1,2,3-triazol-1-yl)acetamide] | 34.4 ± 4.97% | 45.7 ± 6.21% | 58.4 ± 7.75% |  | 
COc1ccc(-c2cn(CC(=O)Nc3nc4ccccc4[nH]3)nn2)cc1 [6n, N-(1H-Benzo[d]imidazol-2-yl)-2-(4-(4-methoxyphenyl)-1H-1,2,3-triazol-1-yl)acetamide] |  | 5.16 ± 16.6% | 20 ± 14% |  | 
O=C(Cn1cc(-c2ccc(C(F)(F)F)cc2)nn1)Nc1nc2ccccc2[nH]1 [6o, N-(1H-Benzo[d]imidazol-2-yl)-2-(4-(4-(trifluoromethyl)phenyl)-1H-1,2,3-triazol-1-yl)acetamide] | 57.5 ± 7.73% | 59.9 ± 7.99% | 64.2 ± 7.3% |  | 
O=C(Cn1cc(-c2cccc([N+](=O)[O-])c2)nn1)Nc1nc2ccccc2[nH]1 [6q, N-(1H-Benzo[d]imidazol-2-yl)-2-(4-(3-nitrophenyl)-1H-1,2,3-triazol-1-yl)acetamide] | 28.2 ± 10.2% | 36 ± 6.13% | 39.4 ± 5.14% |  | 
CCCc1cn(CC(=O)Nc2nc3cc(C)c(C)cc3[nH]2)nn1 [7a, N-(5,6-Dimethyl-1H-benzo[d]imidazol-2-yl)-2-(4-propyl-1H-1,2,3-triazol-1-yl)acetamide] | 19.9 ± 3.8% | 22.1 ± 14.7% | 31.8 ± 11% |  | 

Compound | inhibition at 62.5 µM | inhibition at 125 µM | inhibition at 250 µM | Percentage inhibition of GFP fluorescence | QSI activity (at 62.5–250 μM)
CCCCCc1cn(CC(=O)Nc2nc3cc(C)c(C)cc3[nH]2)nn1 [7b, N-(5,6-Dimethyl-1H-benzo[d]imidazol-2-yl)-2-(4-pentyl-1H-1,2,3-triazol-1-yl)acetamide] | 16.9 ± 5.74% | 20.2 ± 11.5% | 26.6 ± 20.8% |  | 
CCCCCCCCCc1cn(CC(=O)Nc2nc3cc(C)c(C)cc3[nH]2)nn1 [7d, N-(5,6-Dimethyl-1H-benzo[d]imidazol-2-yl)-2-(4-nonyl-1H-1,2,3-triazol-1-yl)acetamide] | 37.1 ± 7.75% | 41.6 ± 5.08% | 44.6 ± 3.87% |  | 
Cc1cc2nc(NC(=O)Cn3cc(CSc4nc5ccccc5[nH]4)nn3)[nH]c2cc1C [7e, 2-(4-(((1H-Benzo[d]imidazol-2-yl)thio)methyl)-1H-1,2,3-triazol-1-yl)-N-(5,6-dimethyl-1H-benzo[d]imidazol-2-yl)acetamide] | 15.1 ± 9.82% |  | 16 ± 26.1% |  | 
Cc1cc2nc(NC(=O)Cn3cc(Cn4cc(Cl)ccc4=O)nn3)[nH]c2cc1C [7f, 2-(4-((5-Chloro-2-oxopyridin-1(2H)-yl)methyl)-1H-1,2,3-triazol-1-yl)-N-(5,6-dimethyl-1H-benzo[d]imidazol-2-yl)acetamide] | 26.1 ± 7.69% | 29 ± 13.6% | 36.8 ± 7.9% |  | 
Cc1cc2nc(NC(=O)Cn3cc(-c4ccccc4)nn3)[nH]c2cc1C [7g, N-(5,6-Dimethyl-1H-benzo[d]imidazol-2-yl)-2-(4-phenyl-1H-1,2,3-triazol-1-yl)acetamide] | 28.5 ± 8.41% | 29.9 ± 17.4% | 47.6 ± 14.4% |  | 
Cc1cc2nc(NC(=O)Cn3cc(-c4ccc(Br)cc4)nn3)[nH]c2cc1C [7h, 2-(4-(4-Bromophenyl)-1H-1,2,3-triazol-1-yl)-N-(5,6-dimethyl-1H-benzo[d]imidazol-2-yl)acetamide] | 31.2 ± 5.02% | 44.7 ± 14.3% | 57.6 ± 7.43% |  | 
Cc1ccc(-c2cn(CC(=O)Nc3nc4cc(C)c(C)cc4[nH]3)nn2)cc1 [7i, N-(5,6-Dimethyl-1H-benzo[d]imidazol-2-yl)-2-(4-(p-tolyl)-1H-1,2,3-triazol-1-yl)acetamide] |  | 14.9 ± 8.82% | 50.7 ± 12.3% |  | 
Cc1cc2nc(NC(=O)Cn3cc(-c4ccc(O)cc4)nn3)[nH]c2cc1C [7j, N-(5,6-Dimethyl-1H-benzo[d]imidazol-2-yl)-2-(4-(4-hydroxyphenyl)-1H-1,2,3-triazol-1-yl)acetamide] | 17.6 ± 6.21% | 24.2 ± 14.5% | > 40% | 44.73 ± 13.15% | 
COc1ccc(-c2cn(CC(=O)Nc3nc4cc(C)c(C)cc4[nH]3)nn2)cc1 [7k, N-(5,6-Dimethyl-1H-benzo[d]imidazol-2-yl)-2-(4-(4-methoxyphenyl)-1H-1,2,3-triazol-1-yl)acetamide] | 20.4 ± 2.59% | 24.3 ± 23.3% | > 40% | 40.82 ± 23.41% | 
Cc1cc2nc(NC(=O)Cn3cc(-c4ccc(C(F)(F)F)cc4)nn3)[nH]c2cc1C [7l, N-(5,6-Dimethyl-1H-benzo[d]imidazol-2-yl)-2-(4-(4-(trifluoromethyl)phenyl)-1H-1,2,3-triazol-1-yl)acetamide] | 36.1 ± 7.67% | 56.4 ± 5.85% | 65.8 ± 1.91% |  | 
Cc1cc2nc(NC(=O)Cn3cc(-c4ccc([N+](=O)[O-])cc4)nn3)[nH]c2cc1C [7m, N-(5,6-Dimethyl-1H-benzo[d]imidazol-2-yl)-2-(4-(4-nitrophenyl)-1H-1,2,3-triazol-1-yl)acetamide] | 21 ± 10.3% | 31.5 ± 16.2% | 53.9 ± 9.78% |  | 
Cc1cc2nc(NC(=O)Cn3cc(-c4cccc([N+](=O)[O-])c4)nn3)[nH]c2cc1C [7n, N-(5,6-Dimethyl-1H-benzo[d]imidazol-2-yl)-2-(4-(3-nitrophenyl)-1H-1,2,3-triazol-1-yl)acetamide] | 34.2 ± 7.43% | 34.4 ± 14.1% | 46.7 ± 4.87% |  | 
O=C(CCc1cn(CC(=O)NC2CCCCC2)nn1)Nc1nc2ccccc2[nH]1 [10a, N-(1H-Benzo[d]imidazol-2-yl)-3-(1-(2-(cyclohexylamino)-2-oxoethyl)-1H-1,2,3-triazol-4-yl)propanamide] | 38.4 ± 7.72% | 42.4 ± 8.46% | 47.4 ± 2.69% |  | 38–47%
O=C(Cn1cc(CCC(=O)Nc2nc3ccccc3[nH]2)nn1)Nc1ccccn1 [10b, N-(1H-Benzo[d]imidazol-2-yl)-3-(1-(2-oxo-2-(pyridin-2-ylamino)ethyl)-1H-1,2,3-triazol-4-yl)propanamide] | 4.4 ± 2.93% | 15.6 ± 7.17% | 28.5 ± 17.5% |  | 
O=C(CCCc1cn(CC(=O)NC2CCCC2)nn1)Nc1nc2ccccc2[nH]1 [11a, N-(1H-Benzo[d]imidazol-2-yl)-4-(1-(2-(cyclopentylamino)-2-oxoethyl)-1H-1,2,3-triazol-4-yl)butanamide] | 42.3 ± 10.3% | 45.9 ± 8.18% | 51.2 ± 7.1% |  | 
